Several values for one entry are separate records, joined by “and”; a condition that tells them apart may be missing. Equal entries are not always repeated.
How the values were obtained:
ear pinna [1] = assay: Skin; assay type: in vivo, B6C3F1 mice; details: dermal, 28 days
Outline: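 Dosing was daily topical to both dorsal ears (25 μl/ear, acetone vehicle) in female B6C3F1 mice. Liver caudate lobe or half ear pinna was stored in RNAlater and homogenized in RLT buffer. RNA was isolated on RNeasy columns with DNase, and 1–2 μg was reverse-transcribed. TaqMan real-time PCR was read as 2−ΔΔCT vs vehicle, normalized to β-actin. Statistics: ANOVA/Dunnett's, or Kruskal-Wallis/Dunn's for unequal variance.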

[2] = PFAS concentration in serum; assay type: in vivo, B6C3F1 mice; details: 1.25%–5%, dermal, 28 days
Outline: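 Serum came by cardiac puncture about 24 h after the final daily ear dose (25 μl/ear, acetone vehicle; female B6C3F1 mice). Samples underwent solid-phase extraction and LC/MS/MS. Short-chain analytes were quantified as linear isomer only; the legacy comparator was quantified as linear plus branched. Data are mean ± SE of 4–5 mice, one-way ANOVA with Dunnett's vs vehicle.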

liver = assay: Liver histopathology after 28-day dermal exposure; assay type: in vivo, B6C3F1 mice; details: 28 days, mice affected of 5
Outline: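 Female B6C3F1 mice (5/group) received 25 μl/ear on the dorsal ear surfaces daily, with acetone as vehicle. Tissues were formalin-fixed about 24 h after the last dose: liver remainder, half spleen, right kidney and half ear pinna. Sections were paraffin-embedded, cut at 5 μm and stained with H&E. A veterinary pathologist read them per STP guideline and graded 1 (minimal) to 5 (severe) by extent.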

ear pinna [3] = assay: Skin; assay type: in vivo, B6C3F1 mice; details: dermal, 28 days; remark: listed apart in the source
Outline: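 Female B6C3F1 mice (5/group) received 25 μl/ear daily to the dorsal ears in acetone. About 24 h after the last dose, tissues went into RPMI: both auricular dLNs, half spleen and one ear pinna. Single-cell suspensions were acquired on an LSR II, with populations gated per supplemental strategy and FMO gating controls. Results are mean ± SE, n=5, by one-way ANOVA.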

B6C3F1 mice = assay: Serum chemistries after 28-day dermal exposure; assay type: in vivo; details: 28 days
Outline: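 Female B6C3F1 mice received daily dorsal ear application (25 μl/ear, acetone vehicle). About 24 h after the last dose, blood was taken by cardiac puncture. Serum was separated by centrifugation and stored at −20 °C. ALKP, BUN, glucose and cholesterol were read on a Catalyst DX analyzer. Data are mean ± SE of 4–5 mice, ANOVA with Dunnett's; ALKP was also tested by linear regression (p < 0.05).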

SMILES: O=C(O)C(F)(F)C(F)(F)C(F)(F)C(F)(F)C(F)(F)C(F)(F)F [PFHpA, Perfluoroheptanoic acid]
- skin PPARα gene expression (ear pinna [1]; 1.25–5%): no significant decrease
- skin Pparδ gene expression (ear pinna [1]; 1.25–5%): no changes
- skin Flg gene expression (ear pinna [1]; 2.5%): increased
- skin Krt10 gene expression (ear pinna [1]; 2.5%): increased
- skin Pparγ gene expression (ear pinna [1]; 2.5%): decreased
- skin Flg gene expression (ear pinna [1]; 5%): increased
- skin Krt10 gene expression (ear pinna [1]; 5%): increased
- skin Lor gene expression (ear pinna [1]; 5%): increased
- skin Pparγ gene expression (ear pinna [1]; 5%): decreased
- skin S100a8 gene expression, increase (ear pinna [1]; 5%): 6.7 fold
- skin Serpine1 gene expression, increase (ear pinna [1]; 5%): 1.7 fold
- skin Tslp gene expression, increase (ear pinna [1]; 5%): 5.1 fold
- PFAS serum concentration vs vehicle [2]: significant increase
- Liver: Hypertrophy, centrilobular, hepatocyte, Mild (incidence) (liver; 1.25%): 0
- Liver: Hypertrophy, centrilobular, hepatocyte, Minimal (incidence) (liver; 1.25%): 3/5 and 3
- Liver: Hypertrophy, centrilobular, hepatocyte, Mild (incidence) (liver; 2.5%): 0
- Liver: Hypertrophy, centrilobular, hepatocyte, Minimal (incidence) (liver; 2.5%): 5/5 and 5
- Liver: Hypertrophy, centrilobular, hepatocyte, Mild (incidence) (liver; 5%): 3/5 and 3
- Liver: Hypertrophy, centrilobular, hepatocyte, Minimal (incidence) (liver; 5%): 2/5 and 2
- Ear CD4^+ cell number (ear pinna [3]; 1.25%): 1.49 ± 0.38 × 10^3
- Ear CD4^+ frequency (ear pinna [3]; 1.25%): 1.78 ± 0.19%
- Ear CD8^+ cell number (ear pinna [3]; 1.25%): 0.79 ± 0.14 × 10^2
- Ear CD8^+ frequency (ear pinna [3]; 1.25%): 0.11 ± 0.03%
- Ear CD45^+ cell number (ear pinna [3]; 1.25%): 8.01 ± 1.58 × 10^4
- Ear CD45^+ frequency (ear pinna [3]; 1.25%): 8.04 ± 1.11%
- Ear CD lib- F4/80+ DCs cell number (ear pinna [3]; 1.25%): 5.44 ± 0.94 × 10^2
- Ear CDllb + F4/80+ DCs cell number (ear pinna [3]; 1.25%): 4.52 ± 0.98 × 10^2
- Ear CDllb- F4/80+ DCs frequency (ear pinna [3]; 1.25%): 0.70 ± 0.05%
- Ear CDllb- F4/80-DCs cell number (ear pinna [3]; 1.25%): 1.12 ± 0.29 × 10^3
- Ear CDllb- F4/80-DCs frequency (ear pinna [3]; 1.25%): 1.34 ± 0.16 %
- Ear Dendritic Cells cell number (ear pinna [3]; 1.25%): 2.18 ± 0.47 × 10^3
- Ear Dendritic Cells frequency (ear pinna [3]; 1.25%): 2.69 ± 0.15%
- Ear Eosinophils cell number (ear pinna [3]; 1.25%): 1.41 ± 0.42 × 10^3
- Ear Eosinophils frequency (ear pinna [3]; 1.25%): 1.60 ± 0.26%
- Ear NK cell number (ear pinna [3]; 1.25%): 3.89 ± 0.91 × 10^2
- Ear NK frequency (ear pinna [3]; 1.25%): 0.48 ± 0.04%
- Ear Neutrophils cell number (ear pinna [3]; 1.25%): 1.59 ± 0.24 × 10^2
- Ear Neutrophils frequency (ear pinna [3]; 1.25%): 0.21 ± 0.02%
- Ear Total Cellularity (ear pinna [3]; 1.25%): 0.96 ± 0.08 × 10^6
- Ear CD8^+ cell number (ear pinna [3]; 2.5%): 1.77 ± 0.27 × 10^2
- Ear CD8^+ frequency (ear pinna [3]; 2.5%): 0.16 ± 0.01%
- Ear CD lib- F4/80+ DCs cell number (ear pinna [3]; 2.5%): 7.95 ± 0.98 × 10^2
- Ear CDllb + F4/80+ DCs cell number (ear pinna [3]; 2.5%): 13.00 ± 2.97 × 10^2
- Ear CDllb + F4/80+ DCs frequency (ear pinna [3]; 2.5%): 1.13 ± 0.12 %
- Ear CDllb- F4/80+ DCs frequency (ear pinna [3]; 2.5%): 0.75 ± 0.08 %
- Ear CDllb- F4/80-DCs cell number (ear pinna [3]; 2.5%): 2.42 ± 0.45 × 10^3
- Ear Dendritic Cells frequency (ear pinna [3]; 2.5%): 4.21 ± 0.26 %
- Ear Eosinophils cell number (ear pinna [3]; 2.5%): 5.54 ± 1.71 × 10^3
- Ear Eosinophils frequency (ear pinna [3]; 2.5%): 4.57 ± 0.96 %
- Ear NK cell number (ear pinna [3]; 2.5%): 7.43 ± 1.69 × 10^2
- Ear NK frequency (ear pinna [3]; 2.5%): 0.66 ± 0.08%
- Ear Neutrophils cell number (ear pinna [3]; 2.5%): 2.48 ± 0.43 × 10^2
- Ear CD4^+ cell number (ear pinna [3]; 5%): 6.06 ± 0.33 × 10^3
- Ear CD4^+ frequency (ear pinna [3]; 5%): 4.18 ± 0.24 %
- Ear CD8^+ cell number (ear pinna [3]; 5%): 2.81 ± 0.39 × 10^2
- Ear CD8^+ frequency (ear pinna [3]; 5%): 0.20 ± 0.03 %
- Ear CD45^+ cell number (ear pinna [3]; 5%): 14.60 ± 0.67 × 10^4
- Ear CD45^+ frequency (ear pinna [3]; 5%): 12.38 ± 0.81%
- Ear CD lib- F4/80+ DCs cell number (ear pinna [3]; 5%): 14.50 ± 0.97 × 10^2
- Ear CDllb + F4/80+ DCs cell number (ear pinna [3]; 5%): 18.90 ± 1.84 × 10^2
- Ear CDllb + F4/80+ DCs frequency (ear pinna [3]; 5%): 1.31 ± 0.14 %
- Ear CDllb- F4/80+ DCs frequency (ear pinna [3]; 5%): 1.00 ± 0.07 %
- Ear CDllb- F4/80-DCs cell number (ear pinna [3]; 5%): 3.38 ± 0.19 × 10^3
- Ear CDllb- F4/80-DCs frequency (ear pinna [3]; 5%): 2.32 ± 0.03%
- Ear Dendritic Cells cell number (ear pinna [3]; 5%): 7.25 ± 0.31 × 10^3
- Ear Dendritic Cells frequency (ear pinna [3]; 5%): 4.99 ± 0.15 %
- Ear Eosinophils cell number (ear pinna [3]; 5%): 6.45 ± 1.12 × 10^3
- Ear Eosinophils frequency (ear pinna [3]; 5%): 4.36 ± 0.63 %
- Ear NK cell number (ear pinna [3]; 5%): 7.96 ± 0.70 × 10^2
- Ear NK frequency (ear pinna [3]; 5%): 0.56 ± 0.07%
- Ear Neutrophils cell number (ear pinna [3]; 5%): 7.10 ± 1.15 × 10^2
- Ear Neutrophils frequency (ear pinna [3]; 5%): 0.49 ± 0.07 %
- Ear Total Cellularity (ear pinna [3]; 5%): 1.19 ± 0.08 × 10^6
- serum ALKP (B6C3F1 mice; 1.25–5%, linear regression p < 0.05, not significant via ANOVA): significant linear regression increase
- serum glucose, increase compared to vehicle control (B6C3F1 mice; 5%): 30%
- serum urea nitrogen (BUN), decrease (B6C3F1 mice; 5%): 30%
- serum alanine aminotransferase (ALT) (B6C3F1 mice; any concentration, data not shown): No change

— publication PMC9989852 (Food and chemical toxicology : an international journal …, 2022)
